Test results from ChEMBL document CHEMBL1938303, “Novel biologically active nitro and amino substituted benzimidazo[1,2-a]quinolines” (Bioorg Med Chem, 2011).
Activity calls are given as the source filed them. No cut-off for these calls is given here.

How the values were obtained:
Nucleic Acid [1] = assay: Binding affinity to calf thymus DNA assessed as binding constant at pH 7 by UV-visible spectrophotometry; type: nucleic-acid assay; details: Bos taurus
How it was run: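 Sonicated, filtered ct-DNA was quantified as phosphate. It was added in portions to the compound solution in sodium cacodylate buffer (I = 0.05 mol dm⁻³, pH 7.0), and absorbance changes were followed. Ks came from non-linear least-squares fitting to the Scatchard equation, with Ks recalculated for a fixed n of 0.2.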

Nucleic Acid [2] = assay: Binding affinity to calf thymus DNA assessed as binding constant at pH 7 by fluorescence quenching assay; type: nucleic-acid assay; details: Bos taurus
How it was run: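 Calf thymus DNA in sodium cacodylate buffer (I = 0.05 mol dm⁻³, pH 7.0) was sonicated and filtered, with concentration taken as phosphate. Portions of DNA were added to the buffered compound, keeping absorbance below 0.05 at the excitation wavelength and DMSO below 1%. Emission was recorded from 350 to 600 nm. Ks came from non-linear Scatchard fitting, recalculated at fixed n = 0.2.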

Nucleic Acid [3] = assay: Binding affinity to calf thymus DNA assessed as change in melting temperature at compound to DNA molar ratio of 0.1 at pH 7 by thermal denaturation assay; type: nucleic-acid assay; details: Bos taurus
How it was run: (§1)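 Absorbance of ct-DNA alone or with compound at 260 nm was recorded against temperature in sodium cacodylate buffer (I = 0.05 mol dm⁻³, pH 7.0). r = [compound]/[polynucleotide]. Ligand absorbance was subtracted and curves were normalised. Tm was the transition midpoint, taken from the first-derivative maximum or by tangent method. ΔTm = Tm(complex) − Tm(free DNA), averaged over at least two runs, ±0.5 °C.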

Nucleic Acid [4] = assay: Binding affinity to calf thymus DNA by CD-Spectroscopy; type: nucleic-acid assay; details: Bos taurus
Nucleic Acid [5] = assay: Binding affinity to calf thymus DNA assessed as change in melting temperature at compound to DNA molar ratio of 0.2 at pH 7 by thermal denaturation assay; type: nucleic-acid assay; details: Bos taurus; how it was run: as §1
Nucleic Acid [6] = assay: Binding affinity to calf thymus DNA assessed as change in melting temperature at compound to DNA molar ratio of 0.3 at pH 7 by thermal denaturation assay; type: nucleic-acid assay; details: Bos taurus; how it was run: as §1
HCT-116 [7] = assay: Cell cycle arrest in human HCT116 cells assessed as accumulation at G0/G1 phase at 5 uM after 24 hrs by flow cytometric analysis (reference value: 40 %); type: functional
MOLT-4 = assay: Antitumor activity against human MOLT4 cells assessed as growth inhibition after 72 hrs by MTT assay; type: functional, cell-based
How it was run: (§2)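 MCF-7, SW 620, HCT 116 and H 460 were grown as monolayers in DMEM, and MOLT-4 in suspension in RPMI, all with 10% FBS, 2 mM L-glutamine and penicillin/streptomycin at 37 °C in 5% CO2. Cells were seeded at 1×10^4 to 3×10^4 cells/mL on day 0. Compounds were added in ten-fold dilutions (10^-8 to 10^-4 M) for 72 h, then read by MTT at 570 nm. IC50 came from linear regression of percentage growth. Quadruplicate, at least two experiments.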

SW-620 = assay: Antitumor activity against human SW620 cells assessed as growth inhibition after 72 hrs by MTT assay; type: functional, cell-based; how it was run: as §2
NCI-H460 [8] = assay: Antitumor activity against human H460 cells assessed as growth inhibition after 72 hrs by MTT assay; type: functional, cell-based; how it was run: as §2
HCT-116 [9] = assay: Antitumor activity against human HCT116 cells assessed as growth inhibition after 72 hrs by MTT assay; type: functional, cell-based; how it was run: as §2
HCT-116 [10] = assay: Cell cycle arrest in human HCT116 cells assessed as accumulation at S phase at 5 uM after 24 hrs by flow cytometric analysis (reference value: 39 %); type: functional
HCT-116 [11] = assay: Cell cycle arrest in human HCT116 cells assessed as accumulation at Sub G0/G1 phase at 5 uM after 24 hrs by flow cytometric analysis (reference value: 3 %); type: functional
HCT-116 [12] = assay: Cell cycle arrest in human HCT116 cells assessed as accumulation at S phase at 5 uM after 48 hrs by flow cytometric analysis (reference value: 35 %); type: functional
HCT-116 [13] = assay: Cell cycle arrest in human HCT116 cells assessed as accumulation at G0/G1 phase at 5 uM after 48 hrs by flow cytometric analysis (reference value: 40 %); type: functional
HCT-116 [14] = assay: Cell cycle arrest in human HCT116 cells assessed as accumulation at G2/M phase at 5 uM after 24 hrs by flow cytometric analysis (reference value: 21 %); type: functional
[15] = Aqueous solubility of the compound; type: physicochemical; details: buffer
HCT-116 [16] = assay: Cell cycle arrest in human HCT116 cells assessed as accumulation at G2/M phase at 5 uM after 48 hrs by flow cytometric analysis (reference value: 25 %); type: functional
HCT-116 [17] = assay: Cell cycle arrest in human HCT116 cells assessed as accumulation at Sub G0/G1 phase at 5 uM after 48 hrs by flow cytometric analysis (reference value: 1 %); type: functional
MCF7 = assay: Antitumor activity against human MCF7 cells assessed as growth inhibition after 72 hrs by MTT assay; type: functional, cell-based; details: MCF7, 72 h; how it was run: as §2
Nucleic Acid [18] = assay: Binding affinity to calf thymus DNA assessed as intercalation measuring viscosity index at compound to DNA molar ratio of 0.2 at pH 7 by viscometry method; type: nucleic-acid assay; details: Bos taurus
[19] = Drug uptake in human H460 cell cytoplasm at 100 uM after 2 hrs by fluorescence microscopy; type: ADME, cell-based; details: h460, 2 h
How it was run: (§3)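 H 460 cells were grown on cover slips (100,000 cells/well) in DMEM at 37 °C for 24 h. They were then exposed to 100 µM compound for 120 min, rinsed twice with PBS, and examined immediately for intrinsic compound fluorescence under a fluorescence microscope.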

[20] = Drug uptake in human H460 cell cytoplasm at 100 uM after 24 hrs by fluorescence microscopy; type: ADME, cell-based; details: h460, 24 h
NCI-H460 [21] = assay: Drug uptake in human H460 cells assessed as colocalization with endoplasmic reticulum at 100 uM after 2 hrs by fluorescence microscopy; type: ADME, cell-based; details: nci-h460, 2 h
[22] = Drug uptake in human H460 cell nucleus at 100 uM after 2 hrs by fluorescence microscopy; type: ADME, cell-based; details: h460, 2 h; how it was run: as §3

SMILES | log Ks (Nucleic Acid [2]) | Activity (HCT-116 [7]) [%] | IC50 (MOLT-4; molt-4) [µM] | Activity (HCT-116 [10]) [%] | Activity (HCT-116 [11]) [%] | Activity (HCT-116 [12]) [%] | Activity (HCT-116 [13]) [%] | Activity (HCT-116 [14]) [%] | Activity (HCT-116 [16]) [%] | Activity (HCT-116 [17]) [%] | IC50 (MOLT-4; Homo sapiens, MOLT-4, 72 h) [µM] | IC50 (SW-620; Homo sapiens, SW-620, 72 h) [µM] | IC50 (MCF7) [µM] | IC50 (NCI-H460 [8]; Homo sapiens, NCI-H460, 72 h) [µM] | IC50 (HCT-116 [9]; Homo sapiens, HCT-116, 72 h) [µM] | other results
N#Cc1cc2cc(N)ccc2n2c1nc1ccccc12 [listing 1 of 2 here] | 5.5 | – | – | – | – | – | – | – | – | – | – | – | – | – | – | log Ks (Nucleic Acid [1]): 5.1; ΔTm (Nucleic Acid [3]): 0.9 °C; Activity (Nucleic Acid [4]): Active; ΔTm (Nucleic Acid [5]): 1.9 °C; ΔTm (Nucleic Acid [6]): 0.2 °C
N#Cc1cc2cc(N)ccc2n2c1nc1ccccc12 [listing 2 of 2 here] | – | 62 | 6 | 20 | 6 | 25 | 47 | 18 | 28 | 3 | – | – | – | – | – | IC50 (SW-620; sw-620): 4 µM; IC50 (NCI-H460 [8]; nci-h460): 3 µM; IC50 (HCT-116 [9]; hct-116): 4 µM; solubility [15]: Insoluble
O=[N+]([O-])c1ccc(Cl)c(/C=C/c2nc3ccccc3[nH]2)c1 | – | – | – | – | – | – | – | – | – | – | > 100 | 28 | 32 | > 100 | 4 | –
CC[n+]1c(-c2ccccc2)c2cc(N)ccc2c2ccc(N)cc21 | 6 | – | – | – | – | – | – | – | – | – | – | – | – | – | – | Activity (Nucleic Acid [18]): Active
O=[N+]([O-])c1ccc2c(ccc3nc4ccccc4n32)c1 | – | – | – | – | – | – | – | – | – | – | 3 | 6 | 4 | 8 | 6 | –
Cl.N#Cc1cc2cc(N)ccc2n2c1nc1ccccc12 | – | 55 | 2 | 20 | 4 | 31 | 45 | 25 | 24 | 4 | – | 6 | 4 | 2 | 3 | Drug uptake [19]: Active; Drug uptake [20]: Active; Drug uptake (NCI-H460 [21]): Active; Drug uptake [22]: Not Active
